In PMC10213863 (Cell Reports Medicine, 2023):
Read-outs that look alike come from different tables or passages of the source.

Experiments:
Type in all cases: cell-based
TLR7 = biological target: T1, TLR7 (Homo sapiens, UniProt Q9NYK1); assay: Ramos Blue NF-κB/AP-1 reporter B cell line, TLR7 stimulation; conditions: Ramos cells, mean ± SD
T1 sequence (Q9NYK1 27-1049): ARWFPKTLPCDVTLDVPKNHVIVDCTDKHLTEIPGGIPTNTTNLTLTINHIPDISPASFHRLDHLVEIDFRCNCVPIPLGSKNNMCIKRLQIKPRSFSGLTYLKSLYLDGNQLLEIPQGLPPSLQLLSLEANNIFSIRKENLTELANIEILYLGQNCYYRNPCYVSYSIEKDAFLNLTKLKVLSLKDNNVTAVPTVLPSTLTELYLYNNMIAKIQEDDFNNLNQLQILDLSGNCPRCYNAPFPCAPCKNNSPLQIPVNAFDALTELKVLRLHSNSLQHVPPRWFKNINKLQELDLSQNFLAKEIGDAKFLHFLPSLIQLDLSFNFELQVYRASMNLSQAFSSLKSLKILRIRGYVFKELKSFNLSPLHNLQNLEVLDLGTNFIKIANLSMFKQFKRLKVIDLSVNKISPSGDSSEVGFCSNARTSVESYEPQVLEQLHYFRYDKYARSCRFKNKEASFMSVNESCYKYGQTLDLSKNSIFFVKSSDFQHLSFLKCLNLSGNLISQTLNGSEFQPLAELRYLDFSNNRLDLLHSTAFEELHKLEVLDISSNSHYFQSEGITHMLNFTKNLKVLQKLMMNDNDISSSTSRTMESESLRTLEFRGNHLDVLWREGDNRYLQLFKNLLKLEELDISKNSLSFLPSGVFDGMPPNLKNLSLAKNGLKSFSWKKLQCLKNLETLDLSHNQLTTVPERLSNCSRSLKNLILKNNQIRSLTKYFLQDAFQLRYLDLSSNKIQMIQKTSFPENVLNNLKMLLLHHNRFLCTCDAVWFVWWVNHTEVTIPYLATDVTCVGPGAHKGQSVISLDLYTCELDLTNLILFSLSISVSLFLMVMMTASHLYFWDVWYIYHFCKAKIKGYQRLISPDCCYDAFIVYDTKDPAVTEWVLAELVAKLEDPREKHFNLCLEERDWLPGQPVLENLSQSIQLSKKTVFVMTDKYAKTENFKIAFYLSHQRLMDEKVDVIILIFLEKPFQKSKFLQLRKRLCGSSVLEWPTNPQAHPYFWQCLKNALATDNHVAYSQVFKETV
Outline: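 Ramos Blue B reporter cells were pre-treated 30 min at 37°C, 5% CO2 with increasing concentrations of test compound or 0.25% v/v DMSO. They were then stimulated with the respective agonist, and reporter activity was read.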

TLR8 = biological target: T2, TLR8 (Homo sapiens, UniProt Q9NR97); assay: Human PBMC assay, ssRNA-induced TNF
T2 sequence (Q9NR97 27-1041): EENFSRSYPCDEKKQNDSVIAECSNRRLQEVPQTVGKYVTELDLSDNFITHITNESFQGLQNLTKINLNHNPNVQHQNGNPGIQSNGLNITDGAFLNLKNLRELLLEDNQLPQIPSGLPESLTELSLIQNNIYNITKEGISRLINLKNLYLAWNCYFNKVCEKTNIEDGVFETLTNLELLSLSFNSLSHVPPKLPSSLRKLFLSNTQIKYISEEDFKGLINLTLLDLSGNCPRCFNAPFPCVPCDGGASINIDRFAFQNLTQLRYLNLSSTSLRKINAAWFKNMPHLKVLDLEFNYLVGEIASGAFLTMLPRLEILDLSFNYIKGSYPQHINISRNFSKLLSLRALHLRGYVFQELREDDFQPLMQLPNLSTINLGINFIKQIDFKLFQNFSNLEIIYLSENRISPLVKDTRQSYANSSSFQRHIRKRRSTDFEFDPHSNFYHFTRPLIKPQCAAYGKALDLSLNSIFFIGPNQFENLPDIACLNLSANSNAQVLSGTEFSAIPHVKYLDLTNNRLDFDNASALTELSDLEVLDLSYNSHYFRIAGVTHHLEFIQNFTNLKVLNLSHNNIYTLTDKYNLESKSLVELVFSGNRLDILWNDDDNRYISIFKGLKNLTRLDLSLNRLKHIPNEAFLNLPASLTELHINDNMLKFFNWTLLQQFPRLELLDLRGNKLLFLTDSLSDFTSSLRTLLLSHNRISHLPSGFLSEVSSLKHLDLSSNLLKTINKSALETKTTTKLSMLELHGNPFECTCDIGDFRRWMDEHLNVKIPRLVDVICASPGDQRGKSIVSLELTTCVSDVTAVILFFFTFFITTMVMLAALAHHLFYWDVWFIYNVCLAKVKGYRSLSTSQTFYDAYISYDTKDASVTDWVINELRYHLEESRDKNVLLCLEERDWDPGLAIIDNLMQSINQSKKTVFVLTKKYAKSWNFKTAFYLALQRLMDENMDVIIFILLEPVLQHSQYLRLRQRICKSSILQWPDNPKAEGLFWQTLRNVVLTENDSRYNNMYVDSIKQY
Outline: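 Human PBMCs were pre-incubated 30 min with test compound, then stimulated with the respective TLR or IL-1R agonist at doses from earlier work. Cytokines in supernatants were quantified by immunoassay. Viability across the dose range was checked by CellTiter-Glo.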

TLR4 = TLR4 (Mus musculus, UniProt Q9QUK6); assay: Murine whole blood assay, TLR4 activation; conditions: up to 10 μM, data not shown, n = 4
Outline: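 Fresh human blood or 129/Sv mouse blood was taken into citrate and diluted 1:1 with RPMI1640. It was pre-incubated 30 min at 37°C, 5% CO2 with increasing concentrations of test compound or 0.25% v/v DMSO (final). Blood was then stimulated with TLR agonists at doses from earlier work, or with R848 (3 μM), and cytokines were quantified. Viability was checked by ATPlite luminescence.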

TLR4, sequence (Q9QUK6 26-835): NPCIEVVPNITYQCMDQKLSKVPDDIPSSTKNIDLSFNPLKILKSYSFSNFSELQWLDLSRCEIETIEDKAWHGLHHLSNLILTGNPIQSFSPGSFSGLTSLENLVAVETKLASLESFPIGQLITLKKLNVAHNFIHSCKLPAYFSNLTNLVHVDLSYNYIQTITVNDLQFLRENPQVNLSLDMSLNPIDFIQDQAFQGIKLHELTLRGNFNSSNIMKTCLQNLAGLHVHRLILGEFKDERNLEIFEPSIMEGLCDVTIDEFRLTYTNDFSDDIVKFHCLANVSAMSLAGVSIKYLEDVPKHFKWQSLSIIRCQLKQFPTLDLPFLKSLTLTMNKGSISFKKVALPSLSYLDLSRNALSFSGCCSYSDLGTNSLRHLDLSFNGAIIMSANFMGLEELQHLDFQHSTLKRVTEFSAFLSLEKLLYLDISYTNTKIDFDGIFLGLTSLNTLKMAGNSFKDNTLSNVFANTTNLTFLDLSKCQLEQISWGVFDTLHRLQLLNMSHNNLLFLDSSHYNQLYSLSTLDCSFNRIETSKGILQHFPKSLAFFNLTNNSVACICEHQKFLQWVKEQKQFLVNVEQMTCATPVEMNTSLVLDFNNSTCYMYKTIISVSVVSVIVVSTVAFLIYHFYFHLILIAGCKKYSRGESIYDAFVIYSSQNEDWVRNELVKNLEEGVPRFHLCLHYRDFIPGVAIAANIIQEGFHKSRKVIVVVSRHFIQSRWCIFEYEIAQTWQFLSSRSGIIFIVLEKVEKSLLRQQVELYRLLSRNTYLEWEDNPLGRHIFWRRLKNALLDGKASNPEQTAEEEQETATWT
TLR4, sequence (Q9JHF9 19-160 partner): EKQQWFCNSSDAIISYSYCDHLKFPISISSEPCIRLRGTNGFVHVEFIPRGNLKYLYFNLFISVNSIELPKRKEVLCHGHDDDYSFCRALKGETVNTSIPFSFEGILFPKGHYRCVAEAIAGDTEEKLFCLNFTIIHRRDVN

Cc1cc(N2CCc3c(c(C)nn3CC34CCC(NC(=O)[C@@H]5COCCN5)(CC3)CC4)C2)c2cnn(C)c2n1 [MHV370, (S)-N-(4-((5-(1,6-dimethyl-1H-pyrazolo[3,4-b]pyridin-4-yl)-3-methyl-4,5,6,7-tetrahydro-1H-pyrazolo[4,3-c]pyridin-1-yl)methyl)bicyclo[2.2.2]octan-1-yl)morpholine-3-carboxamide]
IC50 (TLR7; IC50, CL307-driven reporter gene activity, CL307): 15 ± 10 nM | IC50 (TLR7; read-out: IC50, R848-driven reporter gene activity, R848): 7 ± 0.1 nM | IC50 (TLR8): 70 ± 7.4 nM | functional inhibition of TLR4 (TLR4): did not show functional inhibition
